The text below walks through data of ChEMBL document CHEMBL1142071, “Coproduction of novel 16S rRNA methylase RmtD and metallo-beta-lactamase SPM-1 in a panresistant Pseudomonas aeruginosa isolate from Brazil” (2007).

In brackets after ≈: the same amount, converted by molar mass.

Holding throughout (type): functional
One test relates to Pseudomonas aeruginosa. Put plainly: Antimicrobial activity against Pseudomonas aeruginosa PA0905. An outline of the steps: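 The clinical urine isolate was collected in 2005 in Sorocaba, Brazil. Aminoglycoside MICs were determined by CLSI agar dilution, with E. coli ATCC 25922 as the control strain. β-Lactam, ciprofloxacin and colistin MICs were determined by Etest.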
Test [1] relates to Escherichia coli. As to the kind of experiment: Antimicrobial activity against Escherichia coli XL1-Blue [pBluescript 2 SK(+). An outline of the steps:
(§1)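 Aminoglycoside MICs were determined by CLSI agar dilution, with E. coli ATCC 25922 as the control strain. The host was E. coli XL1-Blue carrying pBluescript II SK(+), either as vector alone or as a ligated Sau3AI partial digest of the cloned resistance plasmid. Transformants were selected on LB agar with 50 μg/ml ampicillin plus 10 μg/ml amikacin.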

Test [2] relates to Escherichia coli. As to the kind of experiment: Antimicrobial activity against Escherichia coli XL1-Blue pPA95S29. An outline of the steps:
as §1

For orientation: MIC means the lowest concentration found to suppress growth. Low values mean greater potency, high ones weaker potency. Take `C[C@@H](O)[C@H]1C(=O)N2C(C(=O)O)=C(SCCNC=N)C[C@H]12` [IMIPENEM ANHYDROUS]: the MIC in the test on Pseudomonas aeruginosa was > 32 µg/mL.
In the case of `NC[C@@H]1O[C@H](O[C@H]2[C@@H](O)[C@H](O[C@@H]3[C@@H](O)[C@H](N)C[C@H](N)[C@H]3O[C@H]3O[C@H](CN)[C@@H](O)[C@H](O)[C@H]3N)O[C@@H]2CO)[C@H](N)[C@@H](O)[C@@H]1O` [FRAMYCETIN], the figures for the minimal inhibitory concentration (MIC) in the test with Escherichia coli [1], with Escherichia coli [2] and in the test with Pseudomonas aeruginosa were 0.12 µg/mL (≈ 0.195 µM), 0.12 µg/mL (≈ 0.195 µM) and 64 µg/mL (≈ 104 µM), respectively.
Take `O=C(O)c1cn(C2CC2)c2cc(N3CCNCC3)c(F)cc2c1=O` [CIPROFLOXACIN]: the MIC in the test on Pseudomonas aeruginosa was > 32 µg/mL.
As to `NCC[C@H](O)C(=O)N[C@@H]1C[C@H](N)[C@@H](O[C@H]2O[C@H](CN)CC[C@H]2N)[C@H](O)[C@H]1O[C@H]1O[C@H](CO)[C@@H](O)[C@H](N)[C@H]1O` [ARBEKACIN], the values for the minimum inhibitory concentration (MIC) in the test on Escherichia coli [1], in the test on Escherichia coli [2] and in the test with Pseudomonas aeruginosa were 0.25 µg/mL (≈ 0.452 µM), > 256 µg/mL and > 256 µg/mL, respectively.
As for `CC(C)(O/N=C(\C(=O)N[C@@H]1C(=O)N2C(C(=O)[O-])=C(C[n+]3ccccc3)CS[C@H]12)c1csc(N)n1)C(=O)O` [CEFTAZIDIME], the MIC with Pseudomonas aeruginosa is > 256 µg/mL.
Turning to `NCC[C@H](O)C(=O)N[C@@H]1C[C@H](N)[C@@H](O[C@H]2O[C@H](CN)[C@@H](O)[C@H](O)[C@H]2O)[C@H](O)[C@H]1O[C@H]1O[C@H](CO)[C@@H](O)[C@H](N)[C@H]1O` [AMIKACIN], the minimum inhibitory concentration (MIC) is 0.5 µg/mL (≈ 0.854 µM) in the test with Escherichia coli [1], > 256 µg/mL in the test on Escherichia coli [2] and > 256 µg/mL in the test on Pseudomonas aeruginosa.
With `C[C@@H](O)[C@H]1C(=O)N2C(C(=O)O)=C(S[C@@H]3CN[C@H](C(=O)N(C)C)C3)[C@H](C)[C@H]12` [MEROPENEM], the MIC in the test on Pseudomonas aeruginosa was > 32 µg/mL.
Same read-out and setting: the value for `C[C@H]1[C@H](NC(=O)/C(=N\OC(C)(C)C(=O)O)c2csc(N)n2)C(=O)N1S(=O)(=O)O` [AZTREONAM] was 8 µg/mL (≈ 18.4 µM); that for `CO/N=C(\C(=O)N[C@@H]1C(=O)N2C(C(=O)[O-])=C(C[N+]3(C)CCCC3)CS[C@H]12)c1csc(N)n1` [CEFEPIME] was > 256 µg/mL.
On to `CN[C@@H]1[C@@H](O[C@H]2O[C@H](CO)[C@@H](N)[C@H](O)[C@H]2O)OC2C[C@@H](N)[C@@H](O[C@H]3[C@H](O)[C@@H](O)[C@H](N)C[C@@H]3N)OC2[C@@H]1O` (some centres undefined) [APRAMYCIN], for which the MIC amounted to 2 µg/mL (≈ 3.71 µM) in the test on Escherichia coli [1], 2 µg/mL (≈ 3.71 µM) against Escherichia coli [2] and 32 µg/mL (≈ 59.3 µM) in the test on Pseudomonas aeruginosa.
In the case of `NC[C@H]1O[C@H](O[C@H]2[C@H](O)[C@@H](O[C@H]3O[C@H](CO)[C@@H](O)[C@H](N)[C@H]3O)[C@H](N)C[C@@H]2N)[C@H](N)C[C@@H]1O` [TOBRAMYCIN], the MIC with Escherichia coli [1] was 0.06 µg/mL (≈ 0.128 µM); in the test on Escherichia coli [2] it was 64 µg/mL (≈ 137 µM); in the test on Pseudomonas aeruginosa, 256 µg/mL (≈ 548 µM).
Taken in the same sequence, the figures for `CN[C@@H]1[C@H](O[C@H]2[C@H](O[C@H]3[C@H](O)[C@@H](O)[C@H](N=C(N)N)[C@@H](O)[C@@H]3N=C(N)N)O[C@@H](C)[C@]2(O)C=O)O[C@@H](CO)[C@H](O)[C@H]1O` [STREPTOMYCIN] were 0.5 µg/mL (≈ 0.86 µM), 1 µg/mL (≈ 1.72 µM) and 128 µg/mL (≈ 220 µM).
